# Sampled rows, rich in hits. Any-hit rate of the full collection: about 0.85%.
# CatG inh: inhibitors of human cathepsin G; P08311; purified enzyme, AMC-tetrapeptide fluorescence, pooled mixtures; inhibition, % at 5 µM (by protocol); actives 0.2% (n = 62,000); AID 581;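 active = inhibition above 20% in each of the two mixture wells holding the compound; inactive = inhibition of 20% or less in either well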;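 note: 0% = enzyme control without mixture and 100% = blank lacking enzyme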
# C1s block: blocks human complement C1s protease activity; mean inhibition % of two 10-compound mixtures (hits give high values), % at 5 µM (by protocol); purified C1s, fluorogenic AMC substrate, pooled mixtures; actives 0.16% (n = 62,000); P09871;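 active = inhibition above 20% in each of the two 10-compound mixture wells holding the compound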;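 note: 0% = enzyme wells lacking compound mixture and 100% = no-enzyme blank wells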
# WNV protease inh: inhibitors of West Nile virus NS2B-NS3 protease; P06935; WNV NS2B-NS3 protease, fluorogenic substrate Ex360/Em465; hits give low values; AID 577; z-score (no concentration beside the values); actives 0.18% (n = 65,000); in the data active = z-score below about -3
# AP complement: orthogonal test for alternative complement pathway inhibitors | Human serum alternative complement pathway, LPS-coated ELISA, C3 deposition; tested in compound mixtures | inhibition, % at 5 µM | actives 0.08% (n = 62,000);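 active = inhibition above 30% in each of the two pooled mixtures holding the compound, so the lower value exceeds 30%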;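 note: 0% = serum in Mg-EGTA without compound and 100% = EDTA serum blank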
#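 Assay system: Human serum alternative complement pathway, C3 deposition on LPS-coated wells | Incubation: 1 h serum-compound exposure at 37 °C | Doses: 5 µM per compound in ten-compound mixtures | Read-out: Percent inhibition | Technique: ELISA with HRP anti-human C3 antibody, TMB substrate, absorbance 450 nm | Replication: Two pool placements per compound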
# FXIIa mix inh: blocks human factor XIIa in pooled compound mixtures. P00748. purified FXIIa, fluorogenic substrate. inhibition, % at 5 µM. actives 0.2% (n = 62,000). AID 684;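 note: 0% = enzyme without compound and 100% = no enzyme blank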
# FXIa mix inh: factor XIa (human) inhibition, mixture screen. purified FXIa, fluorogenic substrate, pooled mixtures. actives 0.19% (n = 62,000). inhibition, % at 5 µM;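 note: each value is inhibition by a whole ten-compound pool holding the compound; 0% = enzyme with no mixture and 100% = wells lacking enzyme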
# Starred values were filed as active, the others as inactive. Cut-off read from the data, not from the text of the source, unless noted: active = inhibition above about 20% (passing the limit was not always enough); inactive = the rest.
SMILES,CatG inh,C1s block,WNV protease inh,AP complement,FXIIa mix inh,FXIa mix inh
CC(=O)[C@@]1(O)CC[C@H]2[C@@H]3CC=C4C[C@@H](O)CC[C@]4(C)[C@H]3CC[C@@]21C,9,8,-0.0039,16,5,3
COc1ccccc1N1CCN(Cc2ccccc2Cl)CC1,11,13,0.09,-11,-1,11
O=C1NC(=O)[C@]2(Cc3ccccc3N3CCN(c4ccccc4)CC32)C(=O)N1Cc1ccccc1 (some centres undefined),-4,-11,-4*,5,24,1
COc1ccccc1CN1CCCCC1c1cccnc1 (centres undefined),10,59*,0.07,6,0,5

# Screens deposited in PubChem BioAssay by several laboratories.
